The source made the active and inactive calls. The rule behind the calls is not given here.
Legend:
Brain [1] = assay: Drug uptake in C57Bl/6J mouse brain at 25 mg/kg, sc measured at 10 mins by reversed phase UPLC/ESI-MRM analysis; format: ADME, organism-based; parameters: dose 25 mg/kg, route subcutaneous; conditions: in vivo
Procedure, shortened: (§1)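 Female C57Bl/6J mice (6–8 weeks, 16–19 g) received a single 100 µL sc dose equivalent to 25 mg/kg, in 10% DMSO/25% Tween 80/65% water or 80% propylene glycol/20% DMSO. Terminal heparinised vena cava blood gave plasma, and saline-perfused whole brain was taken; n = 3 per time point. Acetonitrile extracts with internal standard were run by UPLC/ESI-MRM against matrix calibration curves, linear 0.05–5 µM.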

[2] = Plasma concentration in C57Bl/6J mouse at 25 mg/kg, sc measured at 5 hrs by reversed phase UPLC/ESI-MRM analysis; format: ADME, organism-based; parameters: dose 25 mg/kg, route subcutaneous; procedure, shortened: as §1
Brain [3] = assay: AUC (0 to last) in C57Bl/6J mouse brain at 25 mg/kg, sc; format: ADME, organism-based; parameters: dose 25 mg/kg, route subcutaneous; conditions: in vivo
Procedure, shortened: (§2)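 Mice were dosed sc once at 25 mg/kg; plasma and perfused brain (n = 3 per time point) were quantified by UPLC/ESI-MRM. AUC0-last came from the mean concentration-time curve by the trapezoidal rule, and AUC0-∞ = AUC0-last + Clast/k. α and β half-lives came from linear regression on the linear portion of the concentration-time data, with t1/2 = ln2/k.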

Plasma [4] = assay: AUC (0 to infinity) in C57Bl/6J mouse plasma at 25 mg/kg, sc; format: ADME, organism-based; parameters: time infinity, dose 25 mg/kg, route subcutaneous; conditions: in vivo; procedure, shortened: as §2
Brain [5] = assay: Elimination half life in C57Bl/6J mouse brain at 25 mg/kg, sc; format: ADME, organism-based; parameters: dose 25 mg/kg, route subcutaneous; conditions: in vivo; procedure, shortened: as §2
Plasma [6] = assay: Plasma concentration in C57Bl/6J mouse at 25 mg/kg, sc measured at 10 mins by reversed phase UPLC/ESI-MRM analysis; format: ADME, organism-based; parameters: dose 25 mg/kg, route subcutaneous; conditions: in vivo; procedure, shortened: as §1
[7] = Primary phase half life in C57Bl/6J mouse brain at 25 mg/kg, sc; format: ADME, organism-based; parameters: dose 25 mg/kg, route subcutaneous; conditions: read-out: alphat1/2; procedure, shortened: as §2
Plasma [8] = assay: AUC (0 to last) in C57Bl/6J mouse plasma at 25 mg/kg, sc; format: ADME, organism-based; parameters: time 0 - last, dose 25 mg/kg, route subcutaneous; conditions: in vivo; procedure, shortened: as §2
Neutrophil collagenase = Neutrophil collagenase (Homo sapiens, UniProt P22894); assay: Inhibition of human recombinant MMP-8 catalytic domain using […] as substrate by fluorescence spectrophotometric analysis
Chain of Neutrophil collagenase (P22894 whole entry, the tested form may be a part): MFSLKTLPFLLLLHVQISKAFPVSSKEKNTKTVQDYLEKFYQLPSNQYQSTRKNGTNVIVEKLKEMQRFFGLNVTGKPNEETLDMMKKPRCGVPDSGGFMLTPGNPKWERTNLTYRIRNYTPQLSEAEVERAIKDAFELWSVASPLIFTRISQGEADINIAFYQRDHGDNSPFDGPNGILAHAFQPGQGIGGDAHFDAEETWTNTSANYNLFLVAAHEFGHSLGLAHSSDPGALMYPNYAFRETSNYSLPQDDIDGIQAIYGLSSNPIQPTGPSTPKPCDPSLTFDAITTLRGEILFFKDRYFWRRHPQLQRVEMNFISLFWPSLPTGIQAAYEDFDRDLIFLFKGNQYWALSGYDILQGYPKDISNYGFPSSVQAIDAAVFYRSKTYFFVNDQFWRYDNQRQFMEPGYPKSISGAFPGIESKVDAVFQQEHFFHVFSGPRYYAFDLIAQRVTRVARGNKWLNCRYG

Plasma [9] = assay: Metabolic stability in C57Bl/6J mouse plasma assessed as formation of ND-322 at 25 mg/kg, sc measured at 10 to 300 mins; format: ADME, organism-based; parameters: dose 25 mg/kg, route subcutaneous; conditions: in vivo; procedure, shortened: as §1
[10] = target: T1, Interstitial collagenase (Homo sapiens) (UniProt P03956); assay: Inhibition of human recombinant MMP-1 catalytic domain at 50 uM by fluorescence spectrophotometric analysis relative to control
T1 sequence (whole entry): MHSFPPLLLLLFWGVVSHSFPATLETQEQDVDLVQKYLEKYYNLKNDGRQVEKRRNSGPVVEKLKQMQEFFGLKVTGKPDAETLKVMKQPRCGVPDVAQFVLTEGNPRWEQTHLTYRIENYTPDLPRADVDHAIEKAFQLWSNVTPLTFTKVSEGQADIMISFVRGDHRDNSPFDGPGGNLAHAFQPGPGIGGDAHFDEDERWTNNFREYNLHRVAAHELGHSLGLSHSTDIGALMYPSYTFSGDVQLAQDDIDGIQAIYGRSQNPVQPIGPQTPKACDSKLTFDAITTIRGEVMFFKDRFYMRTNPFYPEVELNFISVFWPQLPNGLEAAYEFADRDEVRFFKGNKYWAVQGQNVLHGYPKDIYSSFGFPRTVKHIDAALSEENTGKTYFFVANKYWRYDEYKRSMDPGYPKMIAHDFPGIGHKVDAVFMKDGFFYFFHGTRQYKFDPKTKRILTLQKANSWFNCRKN

[11] = target: MMP-2/MMP-9 (Homo sapiens) (UniProt P08253+P14780); assay: Selectivity ratio of Ki for human recombinant MMP-9 catalytic domain to Ki for human recombinant MMP-2
[12] = target: Matrix metalloproteinase-9 (Homo sapiens, UniProt P14780); assay: Inhibition of human recombinant MMP-9 catalytic domain using MOCAcPLGLA2pr(Dnp)AR-NH2 as substrate at 50 uM by fluorescence spectrophotometric analysis relative to control
Chain of Matrix metalloproteinase-9 (P14780 whole entry, the tested form may be a part): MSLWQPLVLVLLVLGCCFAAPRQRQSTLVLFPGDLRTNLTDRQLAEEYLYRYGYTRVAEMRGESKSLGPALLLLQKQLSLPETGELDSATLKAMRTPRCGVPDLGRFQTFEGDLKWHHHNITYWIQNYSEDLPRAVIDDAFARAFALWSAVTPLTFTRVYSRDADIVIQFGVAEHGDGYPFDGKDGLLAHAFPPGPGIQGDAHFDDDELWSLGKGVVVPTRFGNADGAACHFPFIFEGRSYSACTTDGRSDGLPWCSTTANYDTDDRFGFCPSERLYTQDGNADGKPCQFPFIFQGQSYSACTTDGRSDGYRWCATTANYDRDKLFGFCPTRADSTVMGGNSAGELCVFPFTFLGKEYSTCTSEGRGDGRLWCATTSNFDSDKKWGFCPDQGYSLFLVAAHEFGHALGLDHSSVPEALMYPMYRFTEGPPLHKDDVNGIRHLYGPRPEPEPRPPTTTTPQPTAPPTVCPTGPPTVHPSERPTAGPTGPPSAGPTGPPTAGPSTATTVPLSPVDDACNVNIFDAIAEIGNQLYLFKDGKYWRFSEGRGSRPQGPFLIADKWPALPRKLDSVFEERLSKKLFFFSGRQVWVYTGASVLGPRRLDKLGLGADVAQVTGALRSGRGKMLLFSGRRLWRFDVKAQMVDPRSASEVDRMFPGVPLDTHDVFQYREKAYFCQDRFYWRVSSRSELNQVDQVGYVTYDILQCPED

[13] = target: Stromelysin-1 (Homo sapiens) (UniProt P08254); assay: Inhibition of human recombinant MMP-3 catalytic domain at 50 uM by fluorescence spectrophotometric analysis relative to control
Brain [14] = assay: Drug uptake in C57Bl/6J mouse brain measured per mg of tissue at 25 mg/kg, sc measured at 5 hrs by reversed phase UPLC/ESI-MRM analysis; format: ADME, organism-based; parameters: dose 25 mg/kg, route subcutaneous; conditions: in vivo; procedure, shortened: as §1
[15] = Primary phase half life in C57Bl/6J mouse plasma at 25 mg/kg, sc; format: ADME, organism-based; parameters: dose 25 mg/kg, route subcutaneous; conditions: read-out: alphat1/2; procedure, shortened: as §2
Brain [16] = assay: AUC (0 to infinity) in C57Bl/6J mouse brain at 25 mg/kg, sc; format: ADME, organism-based; parameters: time infinity, dose 25 mg/kg, route subcutaneous; conditions: in vivo; procedure, shortened: as §2
[17] = target: T2, Matrilysin (Homo sapiens) (UniProt P09237); assay: Inhibition of human recombinant MMP-7 at 50 uM by fluorescence spectrophotometric analysis relative to control
T2 sequence (whole entry): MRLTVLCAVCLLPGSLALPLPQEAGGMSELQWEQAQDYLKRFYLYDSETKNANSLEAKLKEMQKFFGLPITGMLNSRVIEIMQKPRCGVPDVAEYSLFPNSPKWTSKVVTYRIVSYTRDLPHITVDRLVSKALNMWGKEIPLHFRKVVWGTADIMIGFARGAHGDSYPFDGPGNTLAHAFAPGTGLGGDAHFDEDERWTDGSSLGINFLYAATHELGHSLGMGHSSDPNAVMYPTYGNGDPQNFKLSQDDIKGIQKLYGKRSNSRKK

[18] = target: Matrix metalloproteinase-14 (Homo sapiens, UniProt P50281); assay: Inhibition of human recombinant MMP-14 catalytic domain using MOCAcPLGLA2pr(Dnp)AR-NH2 as substrate at 50 uM by fluorescence spectrophotometric analysis relative to control
Plasma [19] = assay: Elimination half life in C57Bl/6J mouse plasma at 25 mg/kg, sc; format: ADME, organism-based; parameters: dose 25 mg/kg, route subcutaneous; conditions: in vivo; procedure, shortened: as §2
[20] = target: 72 kDa type IV collagenase (Homo sapiens, UniProt P08253); assay: Inhibition of human recombinant MMP-2 using MOCAcPLGLA2pr(Dnp)AR-NH2 as substrate by fluorescence spectrophotometric analysis
Chain of 72 kDa type IV collagenase (P08253 whole entry, the tested form may be a part): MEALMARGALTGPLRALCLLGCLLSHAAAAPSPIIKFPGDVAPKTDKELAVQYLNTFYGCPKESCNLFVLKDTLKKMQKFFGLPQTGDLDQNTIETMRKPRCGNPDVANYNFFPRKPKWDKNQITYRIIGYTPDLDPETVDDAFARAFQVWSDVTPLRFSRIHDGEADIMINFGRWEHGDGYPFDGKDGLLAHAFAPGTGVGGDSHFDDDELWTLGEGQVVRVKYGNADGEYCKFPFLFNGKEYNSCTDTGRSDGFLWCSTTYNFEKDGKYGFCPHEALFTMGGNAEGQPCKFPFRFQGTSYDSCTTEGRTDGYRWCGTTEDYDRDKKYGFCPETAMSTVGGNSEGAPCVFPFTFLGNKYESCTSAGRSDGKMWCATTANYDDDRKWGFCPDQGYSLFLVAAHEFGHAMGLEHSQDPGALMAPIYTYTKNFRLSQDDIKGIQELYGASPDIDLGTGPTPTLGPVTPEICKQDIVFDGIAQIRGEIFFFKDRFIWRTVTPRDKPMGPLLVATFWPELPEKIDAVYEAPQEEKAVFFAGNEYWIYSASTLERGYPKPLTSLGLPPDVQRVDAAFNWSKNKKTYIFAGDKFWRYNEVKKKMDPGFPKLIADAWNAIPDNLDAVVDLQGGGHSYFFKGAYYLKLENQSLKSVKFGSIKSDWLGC

[21] = target: MMP-2/MMP-14 (Homo sapiens) (UniProt P50281+P08253); assay: Selectivity ratio of Ki for human recombinant MMP-14 catalytic domain to Ki for human recombinant MMP-2
Homo sapiens = species: Homo sapiens; assay: Selectivity ratio of Ki for human recombinant MMP-8 catalytic domain to Ki for human recombinant MMP-2
[22] = Ratio of AUC in brain to plasma in C57Bl/6J mouse at 25 mg/kg, sc; format: ADME, organism-based; parameters: dose 25 mg/kg, route subcutaneous; conditions: brain and plasma, read-out: Ratio AUC
Brain [23] = assay: Metabolic stability in C57Bl/6J mouse brain assessed as formation of ND-322 at 25 mg/kg, sc measured at 10 to 300 mins; format: ADME, organism-based; parameters: dose 25 mg/kg, route subcutaneous; conditions: in vivo; procedure, shortened: as §1
Liver = assay: Half life in rat liver S9 fraction at 10 uM by reversed-phase UPLC/ESI-MRM analysis; format: ADME, subcellular; conditions: s9, 10 µM
Procedure, shortened: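 Male rat liver S9 (1.0 mg) with 0.5 mM NADPH and 10 µM compound (both final) in 50 mM potassium phosphate, pH 7.4, at 37 °C, sampled over time. Aliquots were stopped with acetonitrile containing internal standard, and the supernatant was run by UPLC/ESI-MRM. Half-lives used first-order kinetics on peak-area ratios to internal standard.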

## CCNC(=O)Nc1ccc(Oc2ccc(S(=O)(=O)CC3CS3)cc2)cc1 (stereo unspecified)
Brain [1]
  Drug uptake: Active
[2]
  concentration at 5 h: 70.4 nM
Brain [3]
  AUClast: 9.86 pmol·min/mg
Plasma [4]
  AUC: 187 µM·min
Brain [5]
  beta t1/2: 204 min
Plasma [6]
  Drug uptake: Active
[7]
  half-life: 18.2 min
Plasma [8]
  AUClast: 181 µM·min
Neutrophil collagenase
  Ki: 17 µM
Plasma [9]
  Stability: Stable
[10]
  inhibition: inactive
[11]
  Ratio Ki: 20
[12]
  inhibition: 28%
[13]
  inhibition: inactive
Brain [14]
  Drug uptake: 0.0133 pmol
[15]
  half-life: 8.38 min
Brain [16]
  AUC: 13.8 pmol·min/mg
[17]
  inhibition: 7%
[18]
  inhibition: 17%
Plasma [19]
  beta t1/2: 61.9 min
[20]
  Ki: 0.44 µM
[21]
  Ratio Ki: 20
Homo sapiens
  Ratio Ki: 20
[22]
  Kp: 0.0738
Brain [23]
  Stability: Stable
Liver
  t1/2: 40.7 min

Source: ChEMBL document CHEMBL2440018 (J Med Chem, 2013)
